Screening data deposited in PubChem BioAssay by The Scripps Research Institute Molecular Screening Center.
SIAE inh = human SIAE inhibitors, primary screen, biochemical, fluorescence polarization, FP-Rh probe, 1536-well HTS. AID 1053197, 2014. Sialate O-acetylesterase (Homo sapiens), Q9HAT2. inhibition, % at 9.66 µM. 370,000 tested, 0.69% active. SIAE FP-Rh probe binding;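 active = inhibition above a cutoff: mean of compounds within the control limits plus 3 SD of those, cut at about 17% in these data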
Target sequence (Q9HAT2 whole entry, looked up): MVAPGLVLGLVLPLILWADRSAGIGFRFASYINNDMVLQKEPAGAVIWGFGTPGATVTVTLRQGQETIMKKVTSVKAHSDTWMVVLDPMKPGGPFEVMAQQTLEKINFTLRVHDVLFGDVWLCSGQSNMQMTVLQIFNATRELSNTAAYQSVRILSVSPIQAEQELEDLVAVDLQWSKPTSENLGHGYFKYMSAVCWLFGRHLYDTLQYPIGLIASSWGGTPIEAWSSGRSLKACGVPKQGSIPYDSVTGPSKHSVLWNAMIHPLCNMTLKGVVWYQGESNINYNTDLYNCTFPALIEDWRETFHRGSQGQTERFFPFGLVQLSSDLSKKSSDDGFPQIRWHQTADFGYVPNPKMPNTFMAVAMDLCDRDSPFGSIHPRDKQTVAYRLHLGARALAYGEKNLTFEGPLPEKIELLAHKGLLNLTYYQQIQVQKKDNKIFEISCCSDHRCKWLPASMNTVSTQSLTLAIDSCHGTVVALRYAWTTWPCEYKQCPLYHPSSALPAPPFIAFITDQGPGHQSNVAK
HTRA1 inh = HTRA1 serine protease inhibitors, primary screen, biochemical, fluorescence polarization, HTS. Q92743. recombinant HTRA1, FP-rhodamine activity-based probe. inhibition, % at 5.96 µM. 340,000 tested, 0.5% active; in the data active = inhibition above about 36%
TCR CD3 inh = inhibitors of human TCR-CD3 interaction, primary screen, biochemical, fluorescence, TAMRA-labeled TCR probe; T-cell receptor (TCR); 360,000 tested, 0.37% active; inhibition, % at 9.4 µM; in the data active = inhibition above about 19%;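 also: recombinant mutant TCR 2C K166C tagged with TAMRA read by polarization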
PRMT1 inh = PRMT1 methyltransferase inhibitors, primary screen, biochemical, fluorescence polarization | 370,000 tested, 1.3% active | recombinant PRMT1, activity-based probe fluorescence polarization | Protein arginine N-methyltransferase 1 (Homo sapiens), Q99873 | inhibition, % at 2.79 µM;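 active = inhibition above about 21% made by adding two undisclosed values, limit read from the data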
ABHD4 inh = ABHD4 inhibitors, primary screen, biochemical, fluorescence polarization, mouse; purified mABHD4, FP-Rh probe fluorescence polarization; 370,000 tested, 0.54% active; inhibition, % at 8.92 µM; AID 720543, 2013;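 active = inhibition exceeding the mean over every tested compound plus 3 SD, cut at about 30% in these data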
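Test system: mouse ABHD4 enzyme, wild type. Reagent: FP-Rh fluorescent activity-based probe, added after compound pre-incubation. Timing: pre-incubation 45 min, probe exposure 60 min, at 25 °C. Technique: FP readout, ex 525 nm / em 598 nm. Benchmarks: high control S159A mutant with DMSO, low control median of compound wells.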
rCAG binder = binders of r(CAG) RNA repeats, primary screen, biochemical, fluorescence | AID 651821, 2012 | 370,000 tested, 1.3% active | inhibition, % at 3 µM | r(CAG) RNA repeat, TO-PRO-1 dye displacement fluorescence;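 active = inhibition above the plate cutoff, the mean of all test compounds on that plate plus 3 SD, cut at about 35% in these data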;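 also: higher means more dye released from RNA so lower well fluorescence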
PRMT1 confirm = PRMT1 methyltransferase inhibitors, confirmation, biochemical, fluorescence polarization, triplicate; shares compounds with PRMT1 inh; 3,300 tested, 42% active; inhibition, % at 2.79 µM; AID 687036, 2013; recombinant His-PRMT1, activity-based probe fluorescence polarization;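 active = mean inhibition across replicates above the hit cutoff derived for the earlier primary screen, cut at about 22% in these data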
Large screens that a line does not name were inactive (follow-up assays come after a bar, where shown). An excerpt weighted towards active compounds, which were near 3.5% of everything screened.

OC1(Cc2ccccc2)CCN(c2ncnc3sccc23)CC1	none (no result: HTRA1 inh, TCR CD3 inh, rCAG binder)
COCCCNC(=O)C[C@H]1C[C@@]2(C(=O)OC)C(=C[C@H](C(C)C)O[C@@H]2C2CC2)N(Cc2ccco2)C1=O	none (no result: HTRA1 inh, TCR CD3 inh)
Cc1nc(SCC(=O)c2cccc([N+](=O)[O-])c2)n[nH]1	PRMT1 inh 30.1 | PRMT1 confirm inactive
CN1CCN(c2ccc3c(c2)Oc2ccccc2CN(Cc2cn(Cc4ccc(F)cc4)nn2)S3(=O)=O)CC1	none (no result: HTRA1 inh, TCR CD3 inh)
Cc1nnc(SCC2=C(C(=O)O)N3C(=O)C(NC(=O)c4cc(F)c(F)cc4Cl)C3SC2)s1 (stereo unspecified)	PRMT1 inh 34 | PRMT1 confirm inactive
Cc1c(O)nc(SCC(=O)Nc2nccs2)n(-c2ccccc2F)c1=O	PRMT1 inh 28 | PRMT1 confirm inactive
COCCn1c(SCCN2CCOCC2)nc2c1c(=O)[nH]c(=O)n2C	PRMT1 inh 38 | PRMT1 confirm 40
COc1ccc(-c2nn(-c3ccccc3)cc2C=O)cc1[N+](=O)[O-]	none
O=C1Nc2ccccc2/C1=C/c1ccccc1F	none
O=C(O)c1ccc([N+](=O)[O-])c(CS(=O)(=O)c2ccccc2)c1	none
Cc1ccc(NC(=O)CC2SC3=NCCN3C2=O)cc1 (stereo unspecified)	PRMT1 inh 94 | PRMT1 confirm inactive
COC(=O)N/N=C/c1cn(CCOc2cccc(OC)c2)c2ccccc12	none
Cc1cc[n+](-c2[nH]c(=O)sc2/C=N/N=C(\[O-])c2ccccc2)cc1C	PRMT1 inh 62.4 | PRMT1 confirm 38.3
CCN(CC)S(=O)(=O)c1ccc(C(=O)OCCN2C(=O)c3cccc4c(N5CCOCC5)ccc(c34)C2=O)cc1	none
COc1ccc2c(c1)CCCN2C(=O)C1CCCN(S(=O)(=O)c2cccc3cccnc23)C1 (stereo unspecified)	none (no result: HTRA1 inh, TCR CD3 inh)
CCOC(=O)C1CCCN(C2CC(=O)N(c3ccc(C(C)C)cc3)C2=O)C1 (stereo unspecified)	none
CC(C)CCN(C)C1CCN(C(=O)Nc2ccccc2)CC1	none (no result: HTRA1 inh, TCR CD3 inh)
CCCC1CCC2(CC1)CCC2OC(=S)Nc1ccccc1Br (stereo unspecified)	none (no result: HTRA1 inh, TCR CD3 inh, rCAG binder)
COc1ccccc1NS(=O)(=O)c1cc(NC(=S)NCCN2CCOCC2)ccc1N1CCOCC1	PRMT1 inh 35.6 | PRMT1 confirm 57.2
c1cc2c(cc1-c1csc(NNC3=NCCCCC3)n1)OCCO2	PRMT1 inh 74.9 (no result: HTRA1 inh) | PRMT1 confirm 24.4
Cc1ccc(N2CCN(S(=O)(=O)c3ccc(C)cc3)CC2)cc1	none
O=C(CSC1=NCCS1)Nc1nc2c(s1)CCCC2	PRMT1 inh 26.3 | PRMT1 confirm 32.1
CSC1=C(C#N)C2(CCCCC2)C(C(=O)Nc2ccccc2)=C(C)N1	none
N#Cc1ccc(Cn2ccc3ccc(-c4ccc5ccn(C(=O)C6CCCCC6)c5c4)cc32)cc1	none (no result: HTRA1 inh, TCR CD3 inh)
CCNC(=O)/C=C1\NC(C)(C)Cc2c1ccc1ccccc21	none
COC(=O)C1CN(Cc2ccc(Cl)cc2)CCS(=O)(=O)N1Cc1cn(Cc2ccc(C)cc2)nn1 (stereo unspecified)	none (no result: HTRA1 inh, TCR CD3 inh)
O=C(CSc1ccccn1)c1ccc(F)cc1	PRMT1 inh 27 | PRMT1 confirm 24
C=CCNc1sc(C(=O)c2ccc(C)cc2)c(N)c1C#N	none
O=C(O)C1Nc2c(C(F)(F)F)ccc(Cl)c2C2C=CCC12 (stereo unspecified)	PRMT1 inh 33.5, ABHD4 inh 35.9 | PRMT1 confirm 28.3
Cc1cc2c(cc1C)/C(=C\C(N)=O)NC(C)(C)C2	PRMT1 inh 26.2 | PRMT1 confirm 33.7
CC(=O)c1cc(-c2cnn(Cc3ccccc3)c2)c(=O)n2c1CCC2	none (no result: HTRA1 inh, TCR CD3 inh)
CCN1C(=O)[C@H]2[C@H]3CN=C(SCC(=O)c4ccccc4)N3[C@@](C)(C(=O)OC)[C@H]2C1=O	PRMT1 inh 82.9 | PRMT1 confirm 73.3
CCOC(=O)c1c(NC(C)=O)sc2c1CCC(C=O)=C2Sc1ccccc1	PRMT1 inh 31.2 | PRMT1 confirm inactive
CCN(C(=O)CSc1nnc(-c2cccnc2)n1Cc1ccco1)c1ccccc1	none (no result: HTRA1 inh, TCR CD3 inh)
CC1=C(C(=O)Nc2ccccc2)C2(CCCCC2)C(C#N)=C(S)N1	PRMT1 inh 25.6 | PRMT1 confirm 24.9
CCOC(=O)c1cc(-c2ccccc2)sc1NC(=O)CC	none
O=C1C(=C2CCCCC2)SC(=S)N1Cc1ccco1	PRMT1 inh 44.1 | PRMT1 confirm 39.0
COc1ccc(S[C@]2(C(=O)NC(C)C)CC(=O)N[C@@H]2c2ccc(OC)cc2)cc1	none (no result: HTRA1 inh, TCR CD3 inh)
Cc1nnc(SCC2=C(C(=O)O)N3C(=O)C(NC(=O)COc4ccc(F)cc4)C3SC2)s1 (stereo unspecified)	PRMT1 inh 31 | PRMT1 confirm 23
O=C(CSc1nccn(-c2ccc(F)c(Cl)c2)c1=O)NC1CCCC1	PRMT1 inh 31.9 | PRMT1 confirm 38.9
NC(=O)NC(=O)CC1S/C(=N/N=C2\CSC(=O)N2)NC1=O (stereo unspecified)	PRMT1 inh 45 | PRMT1 confirm 33
Cc1nc(SCC(=O)O)c(C#N)c(-c2ccco2)c1C(=O)N(C)C	none
CC(=O)Nc1ccc(S(=O)(=O)Nc2nc3ccccc3nc2Sc2nncn2C)cc1	PRMT1 inh 25.0 | PRMT1 confirm inactive
O=C1c2ccc3c4c(ccc(c24)C(=O)N1c1ccc2ccccc2c1)CC3	none
Cc1cc(NC(=O)CN2CCN(S(=O)(=O)c3ccc(Cl)cc3)CC2)no1	none
COc1ccc(N2C(=O)CC(N3CCC(O)(c4ccc(Cl)cc4)CC3)C2=O)cc1 (stereo unspecified)	PRMT1 inh 77 | PRMT1 confirm inactive
Cc1ccc(S(=O)(=O)N2CCN(C(=O)CN3CCN(c4ccc(O)cc4)CC3)CC2)cc1	PRMT1 inh 33.6 | PRMT1 confirm inactive
COc1ccccc1NS(=O)(=O)c1cc(NC(=O)c2sccc2C)ccc1N1CCCC1	PRMT1 inh 66.3 | PRMT1 confirm 83.5
O=C(O)c1cccc(-n2cccc2/C=N/O)c1	none
Cc1ccc(-n2ccnc(SCC(=O)NCCc3ccccc3)c2=O)cc1F	PRMT1 inh 59.4 | PRMT1 confirm 41.6
Cc1ccc(/C=C/C(=O)Nc2cccc3ncccc23)o1	PRMT1 inh 69 | PRMT1 confirm 28
Cc1ccc(-n2c(-c3ccccc3)c[nH]c2=S)cc1	none
NNc1cc([N+](=O)[O-])cc2c1C(=O)N(Cc1ccccc1)S2=O (stereo unspecified)	PRMT1 inh 26 | PRMT1 confirm inactive
NC(=O)c1sc2nc(-c3cccnc3)ccc2c1N	none (no result: HTRA1 inh)
COc1cccc(-c2cc3nc(-c4ccco4)cc(N4CCN(C(C)=O)CC4)n3n2)c1	PRMT1 inh 50 (no result: HTRA1 inh, TCR CD3 inh, rCAG binder) | PRMT1 confirm inactive
COc1ccc(Cc2c(-c3ccccc3)nc3ccc(Cl)cn23)c(C)c1	none (no result: HTRA1 inh)
COc1ccc(-c2nc3c(Cl)cc(C(F)(F)F)cn3c2Cc2ccccc2C(F)(F)F)cc1OC	none (no result: HTRA1 inh)
c1cn2cc(-c3ccc4c(c3)OCO4)nc2s1	PRMT1 inh 35 | PRMT1 confirm 46
CN(CCOC(=O)c1cc2ccccc2o1)C1CN(Cc2cn(Cc3ccccc3F)nn2)S(=O)(=O)C1 (stereo unspecified)	none (no result: HTRA1 inh, TCR CD3 inh)
CCN(CC)CCn1c(=N)n(CCOc2ccccc2)c2ccccc21	none
COc1ccc(N2C(=O)CC(n3c(CCCCO)nc4ccccc43)C2=O)cc1 (stereo unspecified)	PRMT1 inh 25 | PRMT1 confirm inactive
